Laboratory results reported in ChEMBL document CHEMBL1641417, “Cytotoxicity and topoisomerase I/II inhibition of glycosylated 2-phenyl-indoles, 2-phenyl-benzo[b]thiophenes and 2-phenyl-benzo[b]furans” (Bioorg Med Chem, 2011).
pIC50: −log10 of the molar value. Calls of active or inactive are those of the source. No cut-off for these calls is given here.

How the values were obtained:
[1] = system: Nucleic Acid; assay: Binding affinity to DNA by ethidium bromide staining-based FID assay; parameters: concentration or dose not given beside the values
[2] = system: HepG2; assay: Cytotoxicity against human HepG2 cells after 72 hrs by MTS assay; details: HepG2, 72 h
[3] = system: HT-29; assay: Cytotoxicity against human HT-29 cells at 25 uM after 72 hrs by MTS assay
[4] = system: HT-29; assay: Cytotoxicity against human HT-29 cells assessed as cell viability at 25 uM after 72 hrs by MTS assay; details: HT-29, 72 h
[5] = system: MCF7; assay: Cytotoxicity against human MCF7 cells at 25 uM after 72 hrs by MTS assay
[6] = target: T1, DNA topoisomerase 1 (Homo sapiens) (UniProt P11387); assay: Inhibition of human recombinant DNA topoisomerase 1-mediated DNA cleavage assessed as decrease in relaxation of supercoiled plasmid substrate DNA at 100 uM after 30 mins by agarose gel electrophoresis
T1 sequence (whole entry): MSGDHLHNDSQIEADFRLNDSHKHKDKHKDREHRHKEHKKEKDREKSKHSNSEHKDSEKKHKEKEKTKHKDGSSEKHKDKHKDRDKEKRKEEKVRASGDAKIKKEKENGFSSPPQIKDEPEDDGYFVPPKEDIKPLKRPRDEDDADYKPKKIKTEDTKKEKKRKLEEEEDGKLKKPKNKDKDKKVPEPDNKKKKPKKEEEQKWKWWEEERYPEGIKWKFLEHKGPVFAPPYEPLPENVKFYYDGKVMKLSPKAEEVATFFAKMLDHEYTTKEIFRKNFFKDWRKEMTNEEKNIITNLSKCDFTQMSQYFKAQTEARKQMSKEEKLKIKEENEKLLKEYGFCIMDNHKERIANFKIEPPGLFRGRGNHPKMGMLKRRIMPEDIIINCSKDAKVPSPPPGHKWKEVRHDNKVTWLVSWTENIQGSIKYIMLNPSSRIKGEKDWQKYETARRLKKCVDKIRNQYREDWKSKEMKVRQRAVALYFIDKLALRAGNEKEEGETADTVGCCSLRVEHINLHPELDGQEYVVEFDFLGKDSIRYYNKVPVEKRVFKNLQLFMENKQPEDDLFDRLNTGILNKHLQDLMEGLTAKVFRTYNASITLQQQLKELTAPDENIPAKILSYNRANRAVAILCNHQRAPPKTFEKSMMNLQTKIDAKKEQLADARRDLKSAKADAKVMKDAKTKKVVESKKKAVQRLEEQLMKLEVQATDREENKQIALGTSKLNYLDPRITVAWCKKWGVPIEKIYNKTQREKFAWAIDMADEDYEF

[7] = system: HepG2; assay: Cytotoxicity against human HepG2 cells at 25 uM after 72 hrs by MTS assay
[8] = target: DNA topoisomerase 2-alpha (Homo sapiens) (UniProt P11388); assay: Inhibition of human recombinant DNA topoisomerase 2alpha-mediated DNA cleavage assessed as decrease in relaxation of supercoiled plasmid substrate DNA at 100 uM after 30 mins by agarose gel electrophoresis
DNA topoisomerase 2-alpha (Homo sapiens), sequence (P11388 whole entry): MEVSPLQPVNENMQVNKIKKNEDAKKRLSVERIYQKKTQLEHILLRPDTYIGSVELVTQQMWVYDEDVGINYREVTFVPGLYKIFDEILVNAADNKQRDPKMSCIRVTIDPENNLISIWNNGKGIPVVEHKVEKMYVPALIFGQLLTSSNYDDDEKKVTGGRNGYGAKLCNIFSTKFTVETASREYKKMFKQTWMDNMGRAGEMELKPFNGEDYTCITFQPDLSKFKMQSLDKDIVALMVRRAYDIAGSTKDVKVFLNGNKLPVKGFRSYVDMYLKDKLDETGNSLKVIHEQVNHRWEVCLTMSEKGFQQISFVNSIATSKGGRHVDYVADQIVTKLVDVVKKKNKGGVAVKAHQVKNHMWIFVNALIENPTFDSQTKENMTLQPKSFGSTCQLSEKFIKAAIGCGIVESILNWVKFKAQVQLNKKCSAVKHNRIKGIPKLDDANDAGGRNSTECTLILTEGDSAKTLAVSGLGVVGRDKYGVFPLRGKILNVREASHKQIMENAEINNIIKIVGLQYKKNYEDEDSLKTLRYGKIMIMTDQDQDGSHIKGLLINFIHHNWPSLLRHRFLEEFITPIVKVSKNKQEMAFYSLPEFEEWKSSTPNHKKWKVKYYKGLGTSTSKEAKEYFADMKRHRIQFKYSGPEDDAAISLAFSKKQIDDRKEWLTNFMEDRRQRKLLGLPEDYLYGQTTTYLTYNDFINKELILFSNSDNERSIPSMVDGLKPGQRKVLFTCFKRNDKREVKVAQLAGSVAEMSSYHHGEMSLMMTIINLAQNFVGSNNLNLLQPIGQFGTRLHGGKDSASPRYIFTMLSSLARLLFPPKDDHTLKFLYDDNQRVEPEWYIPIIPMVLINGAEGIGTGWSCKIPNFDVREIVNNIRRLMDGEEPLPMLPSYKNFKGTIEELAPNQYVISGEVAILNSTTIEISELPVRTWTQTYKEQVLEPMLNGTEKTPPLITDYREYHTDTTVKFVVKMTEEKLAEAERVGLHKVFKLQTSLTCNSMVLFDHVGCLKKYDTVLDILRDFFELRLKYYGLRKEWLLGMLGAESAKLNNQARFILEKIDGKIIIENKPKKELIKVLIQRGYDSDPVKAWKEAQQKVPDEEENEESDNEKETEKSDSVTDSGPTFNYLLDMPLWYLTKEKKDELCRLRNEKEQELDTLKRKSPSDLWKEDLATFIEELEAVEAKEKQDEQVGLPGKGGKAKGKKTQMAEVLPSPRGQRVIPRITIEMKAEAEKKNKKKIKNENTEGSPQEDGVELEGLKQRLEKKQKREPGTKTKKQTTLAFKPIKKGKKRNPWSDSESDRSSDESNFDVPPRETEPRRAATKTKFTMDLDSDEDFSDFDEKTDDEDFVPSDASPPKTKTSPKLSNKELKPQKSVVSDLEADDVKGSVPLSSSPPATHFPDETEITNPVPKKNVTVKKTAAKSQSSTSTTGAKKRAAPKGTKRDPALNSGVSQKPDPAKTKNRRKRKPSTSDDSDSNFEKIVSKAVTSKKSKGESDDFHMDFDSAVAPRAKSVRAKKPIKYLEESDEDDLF

[9] = system: HT-29; assay: Cytotoxicity against human HT-29 cells after 72 hrs by MTS assay; details: HT-29, 72 h
[10] = system: MCF7; assay: Cytotoxicity against human MCF7 cells assessed as cell viability at 25 uM after 72 hrs by MTS assay; details: MCF7, 72 h
[11] = system: HepG2; assay: Cytotoxicity against human HepG2 cells assessed as cell viability at 25 uM after 24 hrs by MTS assay; format: functional; details: HepG2, 24 h, read-out: Activity
[12] = system: MCF7; assay: Cytotoxicity against human MCF7 cells after 72 hrs by MTS assay; details: MCF7, 72 h
[13] = Cytotoxicity against human CRL7761 cells after 3 days by MTS assay; format: cell-based; details: 72 h
Procedure, shortened: (§1)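 Non-tumour cells were CRL-7761 human skin, Vero monkey kidney (DMEM high glucose, 5% FBS, 10 mM HEPES) and NIH/3T3 mouse (DMEM, 10% calf serum). Cells were seeded, left 24 h, then switched to serum-free DMEM-F12 with albumin, transferrin and insulin, with or without compound. Exposure was 3 days at 37 °C.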

[14] = system: Vero; assay: Cytotoxicity against african green monkey Vero cells after 3 days by MTS assay; format: cell-based; details: Chlorocebus sabaeus, 72 h
Procedure, shortened: as §1

[15] = Cytotoxicity against mouse NIH/3T3 cells after 3 days by MTS assay; format: cell-based; details: NIH3T3, 72 h
Procedure, shortened: as §1

[16] = target: DNA topoisomerase 2-alpha (Homo sapiens) (UniProt P11388); assay: Inhibition of human recombinant DNA topoisomerase 2alpha-mediated DNA cleavage assessed as decrease in relaxation of supercoiled plasmid substrate DNA at 20 uM after 30 mins by agarose gel electrophoresis
[17] = target: DNA topoisomerase 2-alpha (Homo sapiens) (UniProt P11388); assay: Induction of poisoning activity in human recombinant DNA topoisomerase 2alpha assessed as enhancement of in relaxation of supercoiled plasmid substrate DNA at 100 uM after 30 mins by agarose gel electrophoresis
Procedure, shortened: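 For topo IIα cleavage, 0.25 µg supercoiled pRYG was incubated with 4 units of human topoisomerase IIα (p170) in Tris buffer with 2 mM ATP and 10 mM MgCl2 for 30 min at 37 °C. Workup was SDS stop, proteinase K, extraction and agarose electrophoresis. Poisoning was judged by appearance of a linear DNA band.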

[18] = target: T1, DNA topoisomerase 1 (Homo sapiens); assay: Induction of poisoning activity in human recombinant DNA topoisomerase 1 assessed as enhancement of in relaxation of supercoiled plasmid substrate DNA at 100 uM after 30 mins by agarose gel electrophoresis
Procedure, shortened: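 In the topo I cleavage (poison) assay, the relaxation format was used with 6 units of enzyme for 30 min at 37 °C. Reactions were stopped with SDS, digested with proteinase K and CIA-extracted. DNA was run on 1% agarose with and without ethidium bromide. Poisoning was scored by the presence of the nicked open-circular band, referenced to camptothecin.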

[19] = target: T1, DNA topoisomerase 1 (Homo sapiens); assay: Inhibition of human recombinant DNA topoisomerase 1-mediated DNA cleavage assessed as decrease in relaxation of supercoiled plasmid substrate DNA at 40 uM after 30 mins by agarose gel electrophoresis
[20] = target: DNA topoisomerase 2-alpha (Homo sapiens) (UniProt P11388); assay: Inhibition of human recombinant DNA topoisomerase 2alpha-mediated DNA cleavage assessed as decrease in relaxation of supercoiled plasmid substrate DNA at 40 uM after 30 mins by agarose gel electrophoresis
[21] = system: HT-29; assay: Cytotoxicity against human HT-29 cells assessed as cell viability at 100 uM after 72 hrs by MTS assay; details: HT-29, 72 h
[22] = system: HepG2; assay: Cytotoxicity against human HepG2 cells assessed as cell viability at 100 uM after 72 hrs by MTS assay; details: HepG2, 72 h
[23] = system: MCF7; assay: Cytotoxicity against human MCF7 cells assessed as cell viability at 100 uM after 72 hrs by MTS assay; details: MCF7, 72 h

Structure (SMILES) | Activity [1] | pIC50 [2] | Activity [3] | viability at 25 µM [4] | Activity [5] | inhibition [6] | Activity [7] | inhibition [8] | pIC50 [9] | viability at 25 µM [10] | viability at 25 µM [11] | pIC50 [12] | pIC50 [13] | pIC50 [14] | pIC50 [15] | inhibition [16] | Activity [17] | Activity [18] | also measured
C[C@@H]1O[C@@H](OCC#Cc2c(-c3ccccc3)sc3ccccc23)C[C@H](N)[C@H]1O | 73.6% | 4.76 | 100% | < 1% | 100% | 32.2% | 100% | 22.2% | 4.96 | 2% | 2% | 4.80 | – | – | – | – | – | – | –
C[C@@H]1O[C@@H](OCC#Cc2c(-c3ccccc3)oc3ccccc23)C[C@H](N)[C@H]1O | 50.5% | 5.11 | 100% | < 1% | 100% | 25.5% | 100% | 5.5% | 5.19 | < 1% | < 1% | 5.27 | < 4.60 | 4.97 | 5.19 | – | – | – | –
C[C@@H]1O[C@@H](OCC#Cc2c(-c3ccccc3)[nH]c3ccccc23)C[C@H](N)[C@@H]1O | 76.7% | 4.89 | 100% | < 1% | 100% | 8.8% | 100% | 7.1% | 4.85 | < 1% | < 1% | 4.80 | – | – | – | – | – | – | –
C[C@@H]1O[C@@H](OCC#Cc2c(-c3ccccc3)[nH]c3ccccc23)C[C@H](N)[C@H]1O | 76.5% | 4.79 | – | 7% | 100% | 8.2% | 100% | 55.5% | 4.71 | 2% | < 1% | 4.76 | – | – | – | inactive | – | – | –
C[C@@H]1O[C@@H](OCC#Cc2c(-c3ccccc3)[nH]c3ccccc23)CC[C@@H]1N | 78.4% | 4.94 | 100% | < 1% | 100% | 4% | 100% | 39.5% | 5.04 | < 1% | < 1% | 4.97 | 4.62 | 4.69 | 4.83 | – | – | – | –
Cc1ccc(S(=O)(=O)n2c(-c3ccccc3)c(C#CCO[C@H]3C[C@H](N)[C@@H](O)[C@H](C)O3)c3ccccc32)cc1 | 49.7% | 5.11 | 100% | < 1% | 100% | 92.8% | 100% | 103% | 5.14 | < 1% | < 1% | 5.33 | 4.61 | 4.94 | 5.24 | inactive | inactive | inactive | inhibition [19]: inactive; inhibition [20]: Active
Ic1c(-c2ccccc2)sc2ccccc12 | – | – | – | – | – | – | – | – | – | – | – | – | – | – | – | – | inactive | inactive | viability at 100 µM [21]: 89%; viability at 100 µM [22]: 87%; viability at 100 µM [23]: 111%
Cc1ccc(S(=O)(=O)n2c(-c3ccccc3)c(C#CCO[C@H]3CC[C@H](N)[C@H](C)O3)c3ccccc32)cc1 | 38.6% | 5.02 | 100% | < 1% | 100% | 43.2% | 100% | 86.2% | 5.27 | < 1% | < 1% | 5.29 | 4.76 | 5.00 | 5.31 | inactive | inactive | inactive | inhibition [20]: Active
C[C@@H]1O[C@@H](OCC#Cc2c(-c3ccccc3)sc3ccccc23)CC[C@@H]1N | 79.9% | 5.06 | 100% | < 1% | 100% | 7.9% | 100% | 16.4% | 5.23 | < 1% | < 1% | 5.15 | < 4.60 | 4.74 | 5.01 | – | – | – | –
C[C@@H]1O[C@@H](OCC#Cc2c(-c3ccccc3)oc3ccccc23)C[C@H](N)[C@@H]1O | 62% | 5.49 | 100% | < 1% | 100% | 77.8% | 100% | 6.5% | 5.28 | < 1% | < 1% | 5.18 | 4.78 | 5.24 | 5.32 | inactive | inactive | inactive | inhibition [19]: inactive
C[C@@H]1O[C@@H](OCC#Cc2c(-c3ccccc3)sc3ccccc23)C[C@H](N)[C@@H]1O | 67.5% | 5.22 | 100% | < 1% | 100% | 36.9% | 100% | 5.8% | 5.59 | < 1% | < 1% | 5.15 | 4.65 | 5.03 | 5.24 | – | – | – | –
C[C@@H]1O[C@@H](OCC#Cc2c(-c3ccccc3)oc3ccccc23)CC[C@@H]1N | 68.5% | 5.10 | 100% | < 1% | 100% | 20.2% | 100% | 0% | 5.19 | < 1% | < 1% | 4.99 | < 4.60 | 4.96 | 5.43 | – | – | – | –
CC[C@@]1(O)C(=O)OCc2c1cc1n(c2=O)Cc2cc3ccccc3nc2-1 | – | – | – | – | – | – | – | – | – | – | – | – | – | – | – | – | inactive | inactive | –
